The text below walks through data of ChEMBL document CHEMBL1817592, “Triazoles as γ-secretase modulators” (Bioorg Med Chem Lett, 2011).

Common to all, as to format: ADME, organism-based
Data set [1] in a line: Plasma clearance in Sprague-Dawley rat at 1 mg/kg, iv and 2 mg/kg, po. Summed up:
(§1)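 SD rat pharmacokinetics: 1 mg/kg iv and 2 mg/kg po. Plasma clearance and Vd were determined. Half-life came from the iv arm.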

Data set [2] can be described thus: Volume of distribution at steady state in Sprague-Dawley rat at 1 mg/kg, iv and 2 mg/kg, po. The following applies: in vivo, read-out: Vdss. Summed up: as §1
Data set [3] can be described thus: Half life in Sprague-Dawley rat at 1 mg/kg, iv. Details: dose 1 mg/kg, route intravenous. The conditions noted are these: in vivo. A digest of the protocol: as §1
A short description of data set [4]: Oral bioavailability in Sprague-Dawley rat at 2 mg/kg. The conditions noted are these: in vivo. Summed up:
as §1

Another data set concerns Rattus norvegicus. Briefly: Dose normalized AUC (0 to 24 hrs) in Sprague-Dawley rat at 2 mg/kg, po. Details: dose 2 mg/kg, route oral. The following applies: in vivo. Summed up:
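Sprague–Dawley rats dosed orally at 2 mg/kg, alongside a separate 1 mg/kg iv arm. Plasma exposure was followed over 0–24 h after the oral dose. AUC was normalized to dose and expressed as μM h kg/mg.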

Data set [5] in a line: Plasma concentration in Sprague-Dawley rat at 60 mg/kg, po after 6 hrs. Details: dose 60 mg/kg, route oral. Summed up: (§2)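 Single 60 mg/kg oral dose in SD rats. Plasma and brain drug exposure and central Aβ42 were assessed 6 h post-dose.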
Data set [6] in a line: Drug level in Sprague-Dawley rat brain at 60 mg/kg, po after 6 hrs. The following applies: read-out: Drug uptake. Details: dose 60 mg/kg, route oral. A digest of the protocol:
as §2

Data set [7] is described as follows: Plasma concentration in Sprague-Dawley rat at 100 mg/kg, po after 6 hrs. Details: dose 100 mg/kg, route oral. Summed up:
(§3)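 SD rats given a single 100 mg/kg oral dose, n=5. Plasma and whole brain were taken 6 h later. Drug concentrations were measured in both, the brain-to-plasma ratio was derived from them, and whole-brain Aβ42 was reported as percent change.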

Data set [8] in a line: Drug level in Sprague-Dawley rat brain at 100 mg/kg, po after 6 hrs. Details: dose 100 mg/kg, route oral. The conditions noted are these: read-out: Drug uptake. A digest of the protocol: as §3
A short description of data set [9]: Ratio of drug level in brain to plasma in Sprague-Dawley rat at 100 mg/kg, po after 6 hrs. Details: dose 100 mg/kg, route oral. The following applies: read-out: BPR. A digest of the protocol: as §3

Molecules are shown by their SMILES.

In data set [1], `COc1cc(-c2cn(Cc3ccc(-c4nc5ccccc5o4)cc3)nn2)ccc1-n1cnc(C)c1` yielded a clearance of 13.7 mL/min/kg. Further, the Vd in data set [2] amounted to 2.8 L/kg. The half-life – broadly, the time needed for the level to fall by half in the phase considered – in data set [3] was 5.4 h. For the same compound, in data set [4], the bioavailability – broadly, the share of a dose that reaches the circulation, judged against a reference dose that is usually intravenous – was 49%. Further, the AUC/dose in the data set with Rattus norvegicus was determined as 2.6 µM·kg·h/mg. For the same compound, the concentration at 6 h amounted to 40 µM in data set [5] and 9.4 µM in [6].

In data set [1], `COc1cc(-c2cn(Cc3ccc(C(C)(C)C)cc3)nn2)ccc1-n1cnc(C)c1` came in with a clearance of 24 mL/min/kg. Also, the Vd in [2] amounted to 7.1 L/kg. In [3], this compound showed a half-life of 7.7 h. This compound registered a bioavailability in data set [4] of 41%. Besides, the AUC/dose in the data set with Rattus norvegicus came out at 1.4 µM·kg·h/mg. For the same compound, the concentration at 6 h in data set [7] was 47 µM; in [8] it was 56 µM. For the same compound, the Kp at 6 h in data set [9] is 1.2.
